# From ChEMBL document CHEMBL2407075, “Sulphonamido-quinoxalines: search for anticancer agent” (Eur J Med Chem, 2013)
# Experiments:
# Type in all cases: functional
# [1] = Growth inhibition of human NCI-ADR-RES cells at 10 uM after 48 hrs by sulforhodamine B assay; conditions: read-out: GI
# In short: (§1)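 Single-dose screen at 10 µM across the NCI 60 panel. Cells in RPMI 1640 with 5% FBS and 2 mM L-glutamine, plated at 5000–40,000/well and preincubated 24 h at 37 °C, 5% CO2. Drug in DMSO, 48 h exposure. Fixed with TCA, stained with SRB, A515 read. Percent growth is taken relative to untreated control, and inhibition is 100 minus growth.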
# NCI-H522 = assay: Growth inhibition of human NCI-H522 cells at 10 uM after 48 hrs by sulforhodamine B assay; conditions: NCI-H522, 48 h, read-out: GI; in short: as §1
# HL-60(TB) = assay: Growth inhibition of human HL-60(TB) cells at 10 uM after 48 hrs by sulforhodamine B assay; conditions: HL-60, 48 h, read-out: GI
# In short: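 Single-dose NCI-60 primary screen at 10 µM, 48 h exposure, SRB read-out. Growth percentage of treated versus untreated cells was recorded and given as percent inhibition by subtraction.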
# NCI-H460 = assay: Growth inhibition of human NCI-H460 cells at 10 uM after 48 hrs by sulforhodamine B assay; conditions: NCI-H460, 48 h, read-out: GI; in short: as §1
# SK-MEL-28 = assay: Growth inhibition of human SK-MEL-28 cells at 10 uM after 48 hrs by sulforhodamine B assay; conditions: SK-MEL-28, 48 h, read-out: GI; in short: as §1
# SNB-75 = assay: Growth inhibition of human SNB75 cells at 10 uM after 48 hrs by sulforhodamine B assay; conditions: SNB-75, 48 h, read-out: GI; in short: as §1
# M14 = assay: Growth inhibition of human M14 cells at 10 uM after 48 hrs by sulforhodamine B assay; conditions: M14, 48 h, read-out: GI; in short: as §1
# IGROV-1 = assay: Growth inhibition of human IGROV1 cells at 10 uM after 48 hrs by sulforhodamine B assay; conditions: IGROV-1, 48 h, read-out: GI; in short: as §1
# HCT-15 = assay: Growth inhibition of human HCT15 cells at 10 uM after 48 hrs by sulforhodamine B assay; conditions: HCT-15, 48 h, read-out: GI
# In short: (§2)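 NCI-60 one-dose primary screen at a single 10 µM concentration. Cells in RPMI 1640 with 5% FBS, preincubated 24 h at 37 °C, 5% CO2. Drug exposure 48 h, then TCA fixation, SRB staining and absorbance at 515 nm. Percent growth calculated against time-zero and untreated control wells, then converted to percent growth inhibition.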
# KM12 = assay: Growth inhibition of human KM12 cells at 10 uM after 48 hrs by sulforhodamine B assay; conditions: KM12, 48 h, read-out: GI; in short: as §1
# NCI-H226 = assay: Growth inhibition of human NCI-H226 cells at 10 uM after 48 hrs by sulforhodamine B assay; conditions: NCI-H226, 48 h, read-out: GI; in short: as §1
# SF-268 = assay: Growth inhibition of human SF268 cells at 10 uM after 48 hrs by sulforhodamine B assay; conditions: SF-268, 48 h, read-out: GI; in short: as §1
# T47D = assay: Growth inhibition of human T47D cells at 10 uM after 48 hrs by sulforhodamine B assay; conditions: read-out: GI; in short: as §1
# RPMI-8226 = assay: Growth inhibition of human RPMI8226 cells at 10 uM after 48 hrs by sulforhodamine B assay; conditions: RPMI-8226, 48 h, read-out: GI; in short: as §1
# SF-295 = assay: Growth inhibition of human SF295 cells at 10 uM after 48 hrs by sulforhodamine B assay; conditions: SF-295, 48 h, read-out: GI; in short: as §1
# SK-MEL-2 = assay: Growth inhibition of human SK-MEL-2 cells at 10 uM after 48 hrs by sulforhodamine B assay; conditions: SK-MEL-2, 48 h, read-out: GI; in short: as §1
# MCF7 = assay: Growth inhibition of human MCF7 cells at 10 uM after 48 hrs by sulforhodamine B assay; conditions: MCF7, 48 h, read-out: GI; in short: as §1
# CCRF-CEM = assay: Growth inhibition of human CCRF-CEM cells at 10 uM after 48 hrs by sulforhodamine B assay; conditions: read-out: GI
# In short: (§3)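 Single-dose NCI-60 prescreen at 10 µM for 48 h at 37 °C and 5% CO2, using cells grown in RPMI 1640 with 5% FBS and 2 mM glutamine. Protein was measured by SRB after TCA fixation: 10% final for adherent lines, 16% for suspension lines. Absorbance was read at 515 nm. Percent growth inhibition was obtained by subtracting percent growth from 100.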
# A549 = assay: Growth inhibition of human A549/ATCC cells at 10 uM after 48 hrs by sulforhodamine B assay; conditions: A549, 48 h, read-out: GI; in short: as §3
# SW-620 = assay: Growth inhibition of human SW620 cells at 10 uM after 48 hrs by sulforhodamine B assay; conditions: SW-620, 48 h, read-out: GI; in short: as §1
# CAKI-1 = assay: Growth inhibition of human CAKI-1 cells at 10 uM after 48 hrs by sulforhodamine B assay; conditions: CAKI-1, 48 h, read-out: GI; in short: as §3
# BT-549 = assay: Growth inhibition of human BT549 cells at 10 uM after 48 hrs by sulforhodamine B assay; conditions: BT-549, 48 h, read-out: GI; in short: as §3
# COLO 205 = assay: Growth inhibition of human COLO205 cells at 10 uM after 48 hrs by sulforhodamine B assay; conditions: COLO 205, 48 h, read-out: GI; in short: as §3
# MDA-MB-231 = assay: Growth inhibition of human MDA-MB-231 cells at 10 uM after 48 hrs by sulforhodamine B assay; conditions: MDA-MB-231, 48 h, read-out: GI; in short: as §1
# [2] = Growth inhibition of human EKVX cells at 10 uM after 48 hrs by sulforhodamine B assay; conditions: read-out: GI; in short: as §2
SMILES,inhibition of growth at 10 µM [1],inhibition of growth at 10 µM (NCI-H522),inhibition of growth at 10 µM (HL-60(TB)),inhibition of growth at 10 µM (NCI-H460),inhibition of growth at 10 µM (SK-MEL-28),inhibition of growth at 10 µM (SNB-75),inhibition of growth at 10 µM (M14),inhibition of growth at 10 µM (IGROV-1),inhibition of growth at 10 µM (HCT-15),inhibition of growth at 10 µM (KM12),inhibition of growth at 10 µM (NCI-H226),inhibition of growth at 10 µM (SF-268),inhibition of growth at 10 µM (T47D),inhibition of growth at 10 µM (RPMI-8226),inhibition of growth at 10 µM (SF-295),inhibition of growth at 10 µM (SK-MEL-2),inhibition of growth at 10 µM (MCF7),inhibition of growth at 10 µM (CCRF-CEM),inhibition of growth at 10 µM (A549),inhibition of growth at 10 µM (SW-620),other results
COc1ccccc1NS(=O)(=O)c1ccc2nc(-c3ccccc3)c(-c3ccccc3)nc2c1,41%,28.8%,60.7%,45.5%,12.7%,31.9%,26%,11.8%,44.7%,8.62%,69.9%,23.8%,63.9%,65.7%,15.9%,25%,31.8%,49.8%,36.5%,21.5%,inhibition of growth at 10 µM (CAKI-1): 23.9%; inhibition of growth at 10 µM (BT-549): 55.1%; inhibition of growth at 10 µM (COLO 205): 28.9%; inhibition of growth at 10 µM (MDA-MB-231): 48.3%; inhibition of growth at 10 µM [2]: 48.8%
NC(=S)NNS(=O)(=O)c1ccc2nc(-c3ccccc3)c(-c3ccccc3)nc2c1,11.9%,13.7%,40.6%,15.6%,6.93%,25.6%,4.23%,8.83%,29.9%,15.9%,52.9%,2.92%,42.6%,46.4%,8.92%,7.94%,18.9%,35.8%,34.7%,3.72%,inhibition of growth at 10 µM (CAKI-1): 2.94%; inhibition of growth at 10 µM (BT-549): 1.83%; inhibition of growth at 10 µM (COLO 205): 4.83%; inhibition of growth at 10 µM (MDA-MB-231): 17.6%; inhibition of growth at 10 µM [2]: 23.7%
CC(=S)NS(=O)(=O)c1ccc2nc(-c3ccccc3)c(-c3ccccc3)nc2c1,8.63%,3.73%,35.3%,8.63%,1.73%,26.9%,2.85%,14.8%,26.2%,16.8%,53.6%,1.86%,40.6%,39.6%,5.83%,8.53%,11.8%,24.8%,7.74%,3.84%,inhibition of growth at 10 µM (CAKI-1): 5.83%; inhibition of growth at 10 µM (BT-549): 2.74%; inhibition of growth at 10 µM (COLO 205): 4.64%; inhibition of growth at 10 µM (MDA-MB-231): 14.8%; inhibition of growth at 10 µM [2]: 8.53%
